From ChEMBL document CHEMBL1154160, “Synthesis, antiviral activity, and stability of nucleoside analogs containing tricyclic bases” (Eur J Med Chem, 2009) come the findings set out here.

In one series the test system is Human alphaherpesvirus 1. Put plainly: Antiviral activity against HSV1 F in african green monkey Vero cells by plaque reduction assay. The class given is functional, organism-based. The conditions noted are these: Human alphaherpesvirus 1, strain F. (In general: Plaques are areas of infected cells; plaque reduction assays count them against a control.)
The subject of another series is CCRF-CEM. Description: (§1) Cytotoxicity against human CEM cells. Format: cell-based. To be noted: ccrf-cem.
The nature of series [1]: Stability in methanol assessed as 3'-azido-3'-deoxyguanosine levels after 72 hrs. Format: physicochemical. An outline of the steps: (§2)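 Analogs were diluted from a freshly made stock into water and into methanol, with one half held at room temperature and the other at 4°C. Samples were injected at intervals: every 15 min for 2 hr, then hourly, daily and weekly. LC-MS/MS used a C18 column at 30°C with a formate pH 3 (or water)/methanol gradient, ESI-positive SRM. Released guanine-analog was quantified against 10–1000 nM standard curves.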

Another series has as its system Vero. Description: (§3) Cytotoxicity against african green monkey Vero cells. Format: cell-based. To be noted: chlorocebus sabaeus, vero.
The next series deals with PBMC. Description: (§4) Cytotoxicity against human PBMC cells. The class given is cell-based. To be noted: pbmc.
Series [2] deals with Human immunodeficiency virus. Description: Antiviral activity against HIV in human PBM cells. The conditions noted are these: Human immunodeficiency virus 1, PBMC.
Series [3] can be described thus: Stability in water assessed as half life. The class given is physicochemical. To be noted: buffer. In a few lines: as §2
A further series relates to Hepatitis C virus. Description: Antiviral activity against HCV in human Huh7 cells by RNA replicon assay. The class given is functional, organism-based, Hepacivirus hominis. The conditions noted are these: Huh-7. For orientation: In antiviral work, replicon cells carry a viral genome segment that copies itself.
Series [4] in a line: as §1. Format: cell-based, CCRF-CEM. To be noted: CEM (CCRF-CEM) cells.
The nature of series [5]: as §3. To be noted: chlorocebus sabaeus, Vero cells. The class given is cell-based.
A short description of series [6]: as §4. Format: cell-based. The conditions noted are these: PBMC cells.

For `COc1ccc(-c2cn3c(O)c4ncn(COCCO)c4nc3n2)cc1`, in the series with Human alphaherpesvirus 1, a half-maximal effect (EC50) was put at 12.2 µM and the 90% effect level (EC90) was put at 23.7 µM.
With `CCN(CC)c1ccc(-c2cn3c(=O)c4ncn([C@H]5C[C@H](N=[N+]=[N-])[C@@H](CO)O5)c4nc3[nH]2)cc1`, the cytotoxic concentration (CC50) in the series on CCRF-CEM is 14.1 µM; in the series on Vero, 72.8 µM; in the series with PBMC, above 100 µM. In addition, the Activity in [1] is listed as 1%. For the same molecule, the figures for the EC50 (in [2]; in the series with Hepatitis C virus) were 0.04 µM and above 10 µM, respectively. Besides, the concentration for an effect of 90% (EC90) in series [2] was 0.34 µM; in the series with Hepatitis C virus, above 10 µM. Moreover, the t1/2 in series [3] was 25 min.
Turning to `CCc1cn2c(=O)c3ncn([C@@H]4O[C@H](CO)[C@@H](O)[C@@]4(C)O)c3nc2[nH]1`, the CC50 in series [4], in series [5] and in [6] was above 100 µM in each case. The half-maximal effective concentration (EC50) was above 100 µM in series [2] and above 10 µM with Hepatitis C virus. Also, the figures for the EC90 (in series [2]; in the series on Hepatitis C virus) were above 100 µM and above 10 µM, respectively.
Regarding `COc1ccc(-c2cn3c(=O)c4ncn([C@@H]5O[C@H](CO)[C@@H](O)[C@@]5(C)O)c4nc3[nH]2)cc1`, the CC50 with CCRF-CEM, in the series on Vero and in the series on PBMC was above 100 µM in each case. Moreover, the concentration giving a half-maximal response (EC50) in [2] was above 100 µM; in the series on Hepatitis C virus it was at least 10 µM. The EC90 in [2] was above 100 µM; in the series with Hepatitis C virus it was above 10 µM.
Take `C[C@@]1(O)[C@H](O)[C@@H](CO)O[C@H]1n1cnc2c(=O)n3cc(-c4ccsc4)[nH]c3nc21`: the CC50 in the series with CCRF-CEM, in the series with Vero and with PBMC was above 100 µM in each case. Moreover, the figures for the 50% effective concentration (EC50) (in [2]; in the series on Hepatitis C virus) were above 100 µM and at least 10 µM, respectively. The EC90 in [2] was above 100 µM; with Hepatitis C virus, above 10 µM.
On to `C[C@@]1(O)[C@H](O)[C@@H](CO)O[C@H]1n1cnc2c(=O)[nH]c(N)nc21` [2'-B-METHYL-GUANOSINE], for which the 50% cytotoxic concentration (CC50) in series [4], in series [5] and in [6] was above 100 µM throughout. The half-maximal effective concentration (EC50) in series [2] is above 100 µM; with Hepatitis C virus it was 2.3 µM. Further, the values for the EC90 (in series [2]; in the series on Hepatitis C virus) were above 100 µM and 7.8 µM, respectively.
For `Nc1nc2c(ncn2[C@H]2C=C[C@@H](CO)C2)c(=O)[nH]1` [CARBOVIR], the CC50 in the series on CCRF-CEM is above 100 µM; in the series with Vero it was above 100 µM; in the series with PBMC, 7 µM. In addition, the EC50 in series [2] was 0.043 µM; in the series on Hepatitis C virus it was above 10 µM. The EC90 is 0.29 µM in series [2] and above 10 µM in the series with Hepatitis C virus.

Usually EC50 stands for the concentration that produces a half-maximal response. The term EC90 denotes the concentration at which the effect reaches the 90% level. The term CC50 denotes the concentration that lowers cell viability or growth by half.
